Experimental data as given in ChEMBL document CHEMBL1123554, “Acetylenic nucleosides. 4. 1-beta-D-arabinofuranosyl-5-ethynylcytosine. Improved synthesis and evaluation of biochemical and antiviral properties” (1987).

How the values were obtained:
[1] = biological target: Cytidine deaminase (Homo sapiens) (UniProt P32320); experiment: relative velocity was determined against deaminase purified from human acute myeloblastic leukemia cells
Human alphaherpesvirus 1 [2] = experiment: Antiviral activity against HSV-1 kinase mutant resistant to Tr7(ACV) was determined at a conc of 30 uM; assay type: functional
Procedure, shortened: (§1)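 HSV-infected HeLa BU cells seeded in 25-cm² flasks. The next day, virus was added at a multiplicity of 3–5 PFU/cell and allowed 1 h to adsorb. Virus was then removed and growth medium with or without drug was added. Cells were held at 37 °C for 24 h, then frozen at –70 °C until titration. Yield is expressed as PFU, % of untreated control.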

Human alphaherpesvirus 1 [3] = experiment: Antiviral activity against HSV-1 kinase mutant resistant to B3(BVdU) was determined at a conc of 30 uM; assay type: functional
Procedure, shortened: as §1

Human alphaherpesvirus 1 [4] = experiment: Antiviral activity against HSV-1 kinase mutant resistant to SCS(parental) was determined at a conc of 30 uM; assay type: functional
Procedure, shortened: as §1

Human alphaherpesvirus 1 [5] = experiment: Antiviral activity against HSV-1 kinase mutant resistant to S1(ACV) was determined at a conc of 50 uM; assay type: functional
Procedure, shortened: as §1

Human alphaherpesvirus 1 [6] = experiment: Antiviral activity against DNA polymerase mutant resistant to PFA 3b(PFA) was determined at a conc of 50 uM; assay type: functional
Procedure, shortened: as §1

[7] = system: Thymidine kinase (Human herpesvirus 2); experiment: Phosphorylating activity of viral HSV -2 (333) induced thymidine kinase relative to dThdK was determined; settings: Human alphaherpesvirus 2
Human alphaherpesvirus 1 [8] = experiment: Antiviral activity against HSV-1 kinase mutant resistant to SCS(parental) was determined at a conc of 100 uM; assay type: functional
Procedure, shortened: as §1

Human alphaherpesvirus 1 [9] = experiment: Antiviral activity against HSV-1 kinase mutant resistant to S1(ACV) was determined at a conc of 100 uM; assay type: functional
Procedure, shortened: as §1

Human alphaherpesvirus 1 [10] = experiment: Antiviral activity against DNA polymerase mutant resistant to PFA 1a (PFA) was determined at a conc of 50 uM; assay type: functional
Procedure, shortened: as §1

Human alphaherpesvirus 1 [11] = experiment: Antiviral activity against HSV-1 kinase mutant resistant to B3(BVdU) was determined at a conc of 50 uM; assay type: functional
Procedure, shortened: as §1

Human alphaherpesvirus 1 [12] = experiment: Antiviral activity against HSV-1 kinase mutant resistant to Tr7(ACV) was determined at a conc of 100 uM; assay type: functional
Procedure, shortened: as §1

Human alphaherpesvirus 1 [13] = experiment: Antiviral activity against DNA polymerase mutant resistant to PFA 5a(PFA) was determined at a conc of 100 uM; assay type: functional
Procedure, shortened: as §1

Human alphaherpesvirus 1 [14] = experiment: Antiviral activity against HSV-1 kinase mutant resistant to Tr7(ACV) was determined at a conc of 50 uM; assay type: functional
Procedure, shortened: as §1

Human alphaherpesvirus 1 [15] = experiment: Antiviral activity against HSV-1 kinase mutant resistant to B3(BVdU) was determined at a conc of 100 uM; assay type: functional
Procedure, shortened: as §1

Human alphaherpesvirus 1 [16] = experiment: Antiviral activity against DNA polymerase mutant resistant to KOS(parental) was determined at a conc of 50 uM; assay type: functional
Procedure, shortened: as §1

Human alphaherpesvirus 2 = experiment: Antiviral activity against HSV-2 (333)was determined at a conc of 50 uM; assay type: functional
Procedure, shortened: as §1

Human alphaherpesvirus 1 [17] = experiment: Antiviral activity against DNA polymerase mutant resistant to KOS(parental) was determined at a conc of 100 uM; assay type: functional
Procedure, shortened: as §1

Human alphaherpesvirus 1 [18] = experiment: Antiviral activity against DNA polymerase mutant resistant to PFA 1a (PFA) was determined at a conc of 100 uM; assay type: functional
Procedure, shortened: as §1

Human alphaherpesvirus 1 [19] = experiment: Antiviral activity against DNA polymerase mutant resistant to PFA 5a(PFA) was determined at a conc of 50 uM; assay type: functional
Procedure, shortened: as §1

Human alphaherpesvirus 1 [20] = experiment: Antiviral activity against HSV-1 kinase mutant resistant to SCS(parental) was determined at a conc of 50 uM; assay type: functional
Procedure, shortened: as §1

Human alphaherpesvirus 1 [21] = experiment: Antiviral activity against DNA polymerase mutant resistant to PFA 3b(PFA) was determined at a conc of 100 uM; assay type: functional
Procedure, shortened: as §1

[22] = biological target: Cytidine deaminase (Homo sapiens) (UniProt P32320); experiment: Relative velocity was determined against deaminase purified from human acute myeloblastic leukemia cells

Chain of Cytidine deaminase (Homo sapiens) (P32320 whole entry, looked up): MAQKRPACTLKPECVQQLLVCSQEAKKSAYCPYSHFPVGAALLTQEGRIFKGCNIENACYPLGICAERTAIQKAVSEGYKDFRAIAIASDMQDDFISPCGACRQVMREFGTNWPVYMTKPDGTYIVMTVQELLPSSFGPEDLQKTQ

SMILES | Control (Human alphaherpesvirus 1 [5]) | Control (Human alphaherpesvirus 1 [6]) | Control (Human alphaherpesvirus 1 [10]) | Control (Human alphaherpesvirus 1 [11]) | Control (Human alphaherpesvirus 1 [14]) | Control (Human alphaherpesvirus 1 [16]) | Control (Human alphaherpesvirus 1 [19]) | Control (Human alphaherpesvirus 1 [20]) | also measured
Nc1ccn([C@H]2C[C@H](O)[C@@H](CO)O2)c(=O)n1 |  |  |  |  |  |  |  |  | Relative velocity [1]: 1
O=c1[nH]c(=O)n([C@H]2C[C@H](O)[C@@H](CO)O2)cc1/C=C/Br [BRIVUDINE] |  |  |  |  |  |  |  |  | Control (Human alphaherpesvirus 1 [2]): 0.8%; Control (Human alphaherpesvirus 1 [3]): 52%; Control (Human alphaherpesvirus 1 [4]): 0.4%
C#Cc1cn(C2O[C@H](CO)[C@@H](O)[C@@H]2O)c(=O)nc1N (stereo not given in full) | 70% | 0.36% | 0.54% | 0.04% | 4.7% | 0.06% | 0% | 0.38% | Relative velocity [7]: 30%; Control (Human alphaherpesvirus 1 [8]): 0.12%; Control (Human alphaherpesvirus 1 [9]): 59%; Control (Human alphaherpesvirus 1 [12]): 0.12%; Control (Human alphaherpesvirus 1 [13]): 0.1%; Control (Human alphaherpesvirus 1 [15]): 0.06%; Control (Human alphaherpesvirus 2): 0.28%; Control (Human alphaherpesvirus 1 [17]): 0.06%; Control (Human alphaherpesvirus 1 [18]): 0.04%; Control (Human alphaherpesvirus 1 [21]): 0.04%; Relative velocity [22]: 0.02
O=C(O)P(=O)(O)O [FOSCARNET] |  | 24% | 37% |  |  | 2.9% | 63% |  | 
Nc1nc2c(ncn2COCCO)c(=O)[nH]1 [ACYCLOVIR] | 18% | 63% | 37% | 0.3% | 10% | 3% | 21% | 0.2% | 
